Measured values reported in ChEMBL document CHEMBL4049455, “Discovery of a B-Cell Lymphoma 6 Protein-Protein Interaction Inhibitor by a Biophysics-Driven Fragment-Based Approach” (J Med Chem, 2017).
Active and inactive are the calls of the source. The rule behind the calls is not given here.

Assays:
[1] = target: T1, B-cell lymphoma 6 protein (Homo sapiens, UniProt P41182); assay: Binding affinity to captured wild-type human biotinylated Avi-tagged BCL6 BTB domain (5 to 129 amino acid residues) expressed in Escherichia coli BL21 (DE3) by SPR analysis
[2] = target: T1, B-cell lymphoma 6 protein; assay: Binding affinity to wild-type human biotinylated Avi-tagged BCL6 BTB domain (5 to 129 amino acid residues) expressed in Escherichia coli BL21 (DE3) using 1 % DMSO by SPR analysis
Summary of the method: (§1)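 SPR (Biacore 4000) binding of BCoR peptide to immobilized wild-type or Cys-mutant BTB in running buffer containing 1%, 3% or 5% DMSO. Peptide ran from a top concentration of 100 μM in 2-fold dilutions. KD and Rmax were fitted from equilibrium response against peptide concentration.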

[3] = target: T1, B-cell lymphoma 6 protein; assay: Binding affinity to wild-type human biotinylated Avi-tagged BCL6 BTB domain (5 to 129 amino acid residues) expressed in Escherichia coli BL21 (DE3) using 3 % DMSO by SPR analysis; summary of the method: as §1
[4] = target: T1, B-cell lymphoma 6 protein; assay: Binding affinity to coupled wild-type human biotinylated Avi-tagged BCL6 BTB domain (5 to 129 amino acid residues) expressed in Escherichia coli BL21 (DE3) by SPR analysis
Summary of the method: (§2)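 Biacore 4000 SPR. Biotinylated BTB (mutant or wild-type) was captured, and wild-type was also amine-coupled on a separate spot, with NeutrAvidin detected as a reference spot. Responses were referenced between spots. Fragments were run from a top concentration of 1 mM in 2-fold dilutions. KD came from equilibrium response plotted against concentration, with BCoR peptide (100 μM) as the positive control.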

[5] = target: T2, B-cell lymphoma 6 protein (Homo sapiens, UniProt P41182, C67R/C84N/C8Q); assay: Binding affinity to captured human biotinylated Avi-tagged BCL6 BTB domain (5 to 129 amino acid residues) C8Q/C67R/C84N triple mutant expressed in Escherichia coli BL21 (DE3) by SPR analysis; summary of the method: as §2
[6] = system: B-cell lymphoma 6 protein (Homo sapiens), P41182 [C8Q,C67R,C84N]; assay: (§3) Binding affinity to human biotinylated Avi-tagged BCL6 BTB domain C8Q/C67R/C84N triple mutant expressed in Escherichia coli BL21 (DE3) using 1 % DMSO by SPR analysis; summary of the method: as §1
[7] = target: T2, B-cell lymphoma 6 protein; assay: as §3; summary of the method: as §1
[8] = system: B-cell lymphoma 6 protein (Homo sapiens), P41182 [C8Q,C67R,C84N]; assay: (§4) Binding affinity to human biotinylated Avi-tagged BCL6 BTB domain C8Q/C67R/C84N triple mutant expressed in Escherichia coli BL21 (DE3) using 3 % DMSO by SPR analysis; summary of the method: as §1
[9] = target: T2, B-cell lymphoma 6 protein; assay: as §4; summary of the method: as §1
[10] = system: B-cell lymphoma 6 protein (Homo sapiens), P41182 [C8Q,C67R,C84N]; assay: (§5) Binding affinity to human biotinylated Avi-tagged BCL6 BTB domain C8Q/C67R/C84N triple mutant expressed in Escherichia coli BL21 (DE3) using 5 % DMSO by SPR analysis; summary of the method: as §1
[11] = target: T2, B-cell lymphoma 6 protein; assay: as §5; summary of the method: as §1
[12] = target: T1, B-cell lymphoma 6 protein; assay: Binding affinity to wild-type human biotinylated Avi-tagged BCL6 BTB domain (5 to 129 amino acid residues) expressed in Escherichia coli BL21 (DE3) using 5 % DMSO by SPR analysis; summary of the method: as §1
[13] = target: T1, B-cell lymphoma 6 protein; assay: Binding affinity to 6His-tagged human BCL6 BTB domain (7 to 128 amino acid residues) expressed in Escherichia coli Rosetta (DE3) after 1 min by fluorescence polarization assay
[14] = system: B-cell lymphoma 6 protein (Homo sapiens), P41182 [C8Q,C67R,C84N]; assay: Binding affinity to human biotinylated His/Avi/SUMO/FLAG-tagged BCL6 BTB domain (5 to 129 amino acid residues) C8Q/C67R/C84N triple mutant expressed in Escherichia coli BL21 (DE3) by STD-NMR spectroscopy
Summary of the method: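 STD-NMR was run on a sample of 400 μM ligand with 20 μM BCL6 BTB at 15 °C, using 32 scans. On- and off-resonance saturation was at 0.4 and 30 ppm, with 2.0 s total saturation. Binding was read as signal decrease on on-resonance irradiation.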

[15] = system: B-cell lymphoma 6 protein (Homo sapiens), P41182 [C8Q,C67R,C84N]; assay: Inhibition of BCoR peptide binding to human biotinylated His/Avi/SUMO/FLAG-tagged BCL6 BTB domain (5 to 129 amino acid residues) C8Q/C67R/C84N triple mutant expressed in Escherichia coli BL21 (DE3) by SPR competition assay
[16] = target: T1, B-cell lymphoma 6 protein; assay: Binding affinity to recombinant RED-NHS labeled BCL6 BTB domain (unknown origin) expressed in Escherichia coli BL21 (DE3) after 10 mins by microscale thermophoresis method

Nc1nccc(Nc2ccccc2)n1
Kd [1]: 3000 µM

Ac-RSEIISTAPSSWVVPPK-OH
Kd [2]: 7.5 µM | Rmax [2]: 245 RU | Kd [3]: 9.3 µM | Rmax [3]: 242 RU | Activity [1]: Dose-dependent effect | Kd [1]: 17 µM | Kd [4]: 14 µM | Kd [5]: 40 µM | Rmax [6]: 311 RU | Kd [7]: 17 µM | Rmax [8]: 302 RU | Kd [9]: 21 µM | Rmax [10]: 304 RU | Kd [11]: 25 µM | Kd [12]: 12 µM | Rmax [12]: 243 RU

O=C1Cc2cc(Nc3ncncc3Cl)ccc2N1
Kd [1]: 9.3 µM

CO[C@H]1/C=C/O[C@@]2(C)Oc3c(C)c(O)c4c(O)c(cc(O)c4c3C2=O)NC(=O)/C(C)=C\C=C\[C@H](C)[C@H](O)[C@@H](C)[C@@H](O)[C@@H](C)[C@H](OC(C)=O)[C@@H]1C [RIFAMYCIN]
Kd [13]: 1000 µM

Nc1ncnc(Nc2ccccc2)n1
Activity [14]: Active | inhibition [15]: Active

Nc1ncc(F)c(Nc2ccccc2)n1
Kd [1]: 180 µM

O=C(O)CC(C(=O)O)N1C(=O)/C(=C2/C(=O)Nc3ccc(Br)cc32)SC1=S (stereo not drawn)
Kd [16]: 129 µM
